# Assay outcomes as filed in PubChem BioAssay.
# Exocytosis inh = blocks lytic granule exocytosis; TALL-104 LAMP-1 surface exposure, flow cytometry; cells stimulated with thapsigargin and PMA; inhibition, % at 10 µM; 0.66% of 360,000 active; AID 651702;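 active = inhibition above about 55%, limit read from the data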
# Mdm2-MdmX inh = inhibitors of human Mdm2/MdmX interaction; O15151+Q00987; SaOS-2 split-luciferase Mdm2/MdmX complementation, luminescence; inhibition, % at 8 µM; 3% of 330,000 active; AID 485346;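 active = inhibition of at least 50% at 8 µM in the primary screen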
# Target sequence (O15151 whole entry, looked up): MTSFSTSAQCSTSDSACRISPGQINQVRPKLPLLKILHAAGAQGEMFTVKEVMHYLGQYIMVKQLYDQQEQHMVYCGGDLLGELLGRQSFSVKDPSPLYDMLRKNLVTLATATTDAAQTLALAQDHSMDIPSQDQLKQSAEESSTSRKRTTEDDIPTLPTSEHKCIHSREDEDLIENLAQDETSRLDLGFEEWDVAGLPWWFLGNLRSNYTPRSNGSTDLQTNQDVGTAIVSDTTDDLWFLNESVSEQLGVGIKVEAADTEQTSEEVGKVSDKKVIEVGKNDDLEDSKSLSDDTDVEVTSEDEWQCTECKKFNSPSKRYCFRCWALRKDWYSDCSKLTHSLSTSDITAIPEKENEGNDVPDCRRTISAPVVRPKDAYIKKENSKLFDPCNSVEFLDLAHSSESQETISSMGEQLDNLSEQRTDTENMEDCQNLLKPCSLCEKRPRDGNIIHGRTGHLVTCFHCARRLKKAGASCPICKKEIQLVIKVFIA
# Target sequence (Q00987 whole entry, looked up): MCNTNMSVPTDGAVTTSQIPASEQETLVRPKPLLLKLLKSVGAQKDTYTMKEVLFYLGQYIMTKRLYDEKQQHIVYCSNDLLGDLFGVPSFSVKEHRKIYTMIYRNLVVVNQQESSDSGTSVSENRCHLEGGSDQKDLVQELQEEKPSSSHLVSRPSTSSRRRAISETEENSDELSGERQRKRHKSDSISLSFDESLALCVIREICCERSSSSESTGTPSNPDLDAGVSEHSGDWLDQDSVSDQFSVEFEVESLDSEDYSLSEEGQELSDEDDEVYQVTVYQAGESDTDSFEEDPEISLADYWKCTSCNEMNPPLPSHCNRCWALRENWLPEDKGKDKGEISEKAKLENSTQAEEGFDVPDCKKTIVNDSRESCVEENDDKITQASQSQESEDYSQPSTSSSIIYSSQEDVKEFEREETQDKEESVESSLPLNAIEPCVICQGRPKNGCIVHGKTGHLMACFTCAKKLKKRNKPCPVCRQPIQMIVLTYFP
# XBP1 UPR activ = activators of adaptive arm of unfolded protein response (XBP1) | activation, % at 20 µM | CHO-XBP1 luciferase reporter, IRE1-XBP1 UPR activation, luminescence; percent of tunicamycin response, DMSO as zero | 0.33% of 330,000 active | AID 463104;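 active = versus positive control, 20 µM dose yields 30% or more activation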;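 also: 100% = tunicamycin at 10 µg/mL and 0% = DMSO only wells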
#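 Material: CHO-XBP1 cells stably carrying IRE1-XBP1-driven luciferase reporter / Amount: 1000 cells per well / Compound: 20 µM, 1% DMSO / Times: 6 h treatment, 37 °C / Detection: luciferase luminescence / Measure: % activation of reporter signal versus tunicamycin and DMSO controls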
# UPR CHOP act = apoptotic UPR (CHOP) activation | 0.34% of 330,000 active | CHO-CHOP luciferase reporter, luminescence; percent of tunicamycin response over DMSO baseline | activation, % at 10 µM | AID 449763;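 active = at 10 µM dose, activation of 40% or more, normalized to positive control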;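 also: 100% = tunicamycin at 10 µg/mL and 0% = DMSO alone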
#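 Evaluation: % reporter activation, DMSO baseline versus tunicamycin full activation; System: CHO-CHOP luciferase reporter cell line; Input: 500 cells/well; Incubation: 6 h compound treatment, 37 °C; Measured by: Steady-Glo luciferase luminescence; Dosing: one dose, 10 µM in 0.5% DMSO; Buffer or medium: F12 medium, 10% FBS; Benchmarks: positive tunicamycin 10 µg/mL, negative DMSO alone.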
# ABHD5-PLIN5 inh = ABHD5-PLIN5 protein interaction inhibition | Q00G26+Q8WTS1 | Split G. princeps luciferase complementation, luminescence, 4 h | inhibition, % at 4 µM | 0.78% of 360,000 active | AID 602281;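 active = inhibition above the mean inhibition across every tested compound plus 3 SD, cut at about 22% in these data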;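 also: 0% = DMSO only wells and the 100% control is not disclosed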
# Mdm2 MdmX conf = confirmation of human Mdm2/MdmX interaction inhibitors. shares compounds with Mdm2-MdmX inh. Mdm2-MdmX binding, luminescent assay. inhibition, % at 8 µM. 55% of 10,000 active. AID 489028; in the data active = inhibition above about 40%
# FLuc counter = counter-screen for Mdm2/MdmX inhibitors: full-length luciferase | shares compounds with Mdm2-MdmX inh | SaOS-2 full-length luciferase counterscreen, luminescence | inhibition, % at 8 µM | 77% of 6,200 active;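 active = mean inhibition at 8 µM reaching about 37%, which flags the compound as non-specific, limit read from the data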;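 also: p53-null SaOS-2 cells with luciferase driven by a doxycycline-inducible promoter; compound on cells about two nights before reading with doxycycline added after day one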
# * = called active by the depositor; . = no result shown. The list is not random: actives were taken first. Their share in the collection is about 4%.
SMILES,Exocytosis inh,Mdm2-MdmX inh,XBP1 UPR activ,UPR CHOP act,ABHD5-PLIN5 inh,Mdm2 MdmX conf,FLuc counter
Cn1ncc2c(Nc3ccccc3Cl)nc(Nc3ccccc3Cl)nc21,3,54*,10,0,-11,7,.
N#Cc1c(C(F)(F)F)cc(-c2ccc(F)cc2)nc1SCC(=O)O,-1,-22,2,-1,-3,.,.
Cc1ccc(S(=O)(=O)Nc2ccc(O)c3cccnc23)cc1,2,42,1,3,-3,.,.
CCn1cc([N+](=O)[O-])c(C(=O)N2N=C(c3cccc4ccccc34)CC2c2ccccc2O)n1 (centres undefined),2,52*,3,3,12,41*,75*
C[C@@H]1CN([C@H](C)CO)C(=O)c2cc(NC(=O)Nc3cccc4ccccc34)ccc2O[C@H]1CN(C)Cc1ccc(C(F)(F)F)cc1,-6,56*,4,5,-3,29,81*
O=C(CNc1ccccc1)N/N=C/c1c(O)ccc2ccccc12,5,84*,-1,-4,-9,79*,27
COc1cc(C2CC(c3cccs3)=NN2C(=O)CCl)ccc1OC(F)F (centres undefined),-2,99*,-13,-8,8,100*,51*
CCOC(=O)N1CCN(c2c(F)cc3[nH]c(=S)[nH]c3c2Br)CC1,-1,61*,12,-1,-20,58*,47*
C=CCn1c(C)c(/C=C/c2cc[n+](C)cc2)c2ccccc21,19,64*,-3,2,9,41*,69*
O=c1cc(Nc2ccc3c(c2)OCO3)[nH]c(=O)n1-c1ccc(Br)cc1,-1,10,-2,2,-1,.,.
C[C@H]1CCC[C@]2(CC(=O)c3cc(F)ccc3O2)C1,-7,6,0,-1,8,.,.
CC(=O)Nc1cc2c(cc1C(C)=O)OCCO2,1,-10,0,2,2,.,.
COc1ccc(N2CC(C(=O)N/N=C/c3ccc([N+](=O)[O-])cc3)CC2=O)cc1 (centres undefined),-1,-5,1,0,-2,.,.
COc1ccc(NC(=O)Cn2nnc(C(=O)NCc3ccc(C)cc3)c2N)cc1Cl,0,53*,-3,3,-1,32,.
O=C(O)c1ccc(Cl)c(S(=O)(=O)N(Cc2ccccc2)c2ccc(Cl)cc2)c1,4,-26,-3,0,12,.,.
COc1ccc(-c2oc3ccc(-c4cc(OC)c(OC)c(OC)c4)cc3c2C#Cc2ccccn2)cc1,-2,85*,-1,4,3,64*,64*
O=C1c2ccccc2CC1Sc1nnc(-c2ccncc2)o1 (centres undefined),1,-2,2,0,-3,.,.
O=C(COc1ccc(Oc2ccccc2)cc1)NCc1cn2ccccc2n1,0,56*,15,1,1,57*,73*
Cc1cc(C)cc(SCc2noc(C(=O)NCCN(C)C)c2C(=O)NCCN(C)C)c1,5,89*,-1,0,1,47*,49*
Cc1ccc(Cl)cc1Nc1nc(-c2sc(NC(=O)c3ccco3)nc2C)cs1,-3,81*,7,2,-16,32,.
O=C(NC(Cc1ccccc1)C(=O)O)/C(=C/c1ccc(Cl)cc1)NC(=O)c1ccccc1 (centres undefined),2,3,0,4,0,.,.
O=C(CNC(=O)c1ccc(Br)cc1)NCC(=O)OCc1ccc(Cl)cc1,2,-1,-1,-1,4,.,.
O=[N+]([O-])c1cc2c(cc1CN1CCN(c3ccc(F)cc3)CC1)OCO2,-1,24,-5,1,2,.,.
CC(C)N(C(=O)[C@H]1C[C@H](CC(=O)NCc2ccco2)C(=O)N2CCc3c([nH]c4ccc(Cl)cc34)[C@]12C)C(C)C,31,52*,5,4,11,20,.
Cc1ccc(N2C(=O)N3[C@H](c4ccc(F)cc4)[C@@H]4C(=O)N(C5CCCCC5)C(=O)[C@@H]4[C@]3(Cc3ccccc3)C2=O)cc1,-5,61*,-1,1,-4,70*,57*
SMILES,Exocytosis inh,Mdm2-MdmX inh,XBP1 UPR activ,UPR CHOP act,ABHD5-PLIN5 inh,Mdm2 MdmX conf,FLuc counter
CC1CCN(C(=O)CN2C(=O)c3ccccc3S2(=O)=O)CC1,0,54*,-2,-2,-2,37,.
Cc1ccc(-c2ccc(CN3C(C)C(=O)N(Cc4cn(Cc5ccco5)nn4)CCS3(=O)=O)cc2)cc1 (centres undefined),8,.,.,.,7,.,.
Cc1ccc(CS(=O)(=O)Cc2ccc(C(=O)NC3CCCCCC3)o2)cc1,1,17,-4,-1,6,.,.
O=C(COc1ccc(Cl)cc1)Nc1ccccc1C(=O)NCc1ccco1,-3,73*,4,6,-2,-19,.
COc1cccc(C2C(=O)N(C3CCCCC3)CC(=O)N2Cc2ccc(F)cc2)c1 (centres undefined),-2,6,1,-2,4,.,.
CCN1CCN(Cc2ccc(NC(=O)c3ccc(C)c(NC(=O)c4cccc5[nH]ccc45)c3)cc2C(F)(F)F)CC1,17,55*,-4,-1,4,25,.
CC1c2cc3c(cc2CCN1C(=O)c1cccc(Cl)c1)OCCCO3 (centres undefined),1,57*,-2,0,-3,44*,62*
CCOc1ccccc1NC(=O)COc1ccc2c(c1)OCO2,21,-1,3,2,1,.,.
C/C(=N\NC(=S)NC(C)C)c1ccco1,-2,5,-1,0,0,.,.
CC(=O)c1c(C)[nH]c(C(=O)CSc2nnc(-c3ccco3)n2Cc2ccccc2)c1C,1,23,0,-2,-8,.,.
Cn1cc(/C=C2/SC(=O)N(CC(=O)Nc3ccc4c(c3)OCO4)C2=O)c2ccccc21,-1,64*,17,1,6,21,.
COc1ccc(S(=O)(=O)N2CCc3ccccc32)cc1C(=O)Nc1ccc(C(N)=O)cc1,-14,98*,2,2,-1,60*,66*
Cn1c(SCC(=O)Nc2ccccc2)nc2c([nH]c3ccccc32)c1=O,-1,67*,24,-1,2,10,.
CC(C)c1nc(NCCO)c(C#N)c2c1CCCC2,1,53*,-1,-1,11,57*,35
Cc1c(-n2c(=S)[nH]c3ccccc3c2=O)c(=O)n(-c2ccccc2)n1C,-3,-21,-1,-2,-5,.,.
C=CCC[C@@H](Cc1ccc(F)cc1)C(=O)OC[C@H](Cc1c[nH]c2ccccc12)NC(=O)[C@H](CC=C)CC(=O)NCCO,1,54*,3,6,-3,16,.
